Experimental data as given in PMC3690177 (Bioorganic & medicinal chemistry letters, 2008).

How the values were obtained:
[1] = test system: mice; experiment: WIN55,212-2-induced catalepsy, ring catalepsy test; assay type: in vivo, mouse; conditions: for Effect on WIN55,212-2-induced catalepsy: 30 min prior to WIN55,212-2 5 mg-kg−1
Outline: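 Mice were pretreated i.p. with vehicle, test compound (20 mg-kg−1) or CB1 antagonist (5 mg-kg−1). After 30 min they received vehicle or WIN55,212-2 (5 mg-kg−1, i.p.). Cataleptic behaviour was scored 30 min after the WIN55,212-2 injection. n = 6. Analysis was ANOVA with Bonferroni post hoc tests. Error bars are SEM.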

[2] = test system: Swiss mice; experiment: Formalin plantar test with; assay type: in vivo, mouse; conditions: for Effect on analgesic effects of methanandamide in formalin test: 30 min before intraplantar formalin with mAEA 50 μg
Outline: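 Swiss mice were pretreated i.p. with vehicle, test compound (20 mg-kg−1) or CB1 antagonist (2 mg-kg−1). Intraplantar formalin followed 30 min later, with or without co-injected (R)-methanandamide (50 μg). Nociception was scored in the first phase (0–15 min) and second phase (15–45 min). n = 8–13. Analysis was repeated-measures ANOVA with Bonferroni tests. Error bars are SEM.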

[3] = test system: Swiss mice; experiment: WIN55,212-2-induced hypothermia; assay type: in vivo, mouse
Outline: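 Swiss mice received a first i.p. injection of vehicle, test compound (20 mg-kg−1) or CB1 antagonist (2 mg-kg−1). A second injection of WIN55,212-2 (3 mg-kg−1, i.p.) followed 30 min later. Body temperature was read 30 min after WIN55,212-2. n = 5. Analysis was ANOVA with Bonferroni post hoc tests. Error bars are SEM.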

[4] = test system: Swiss mice; experiment: Food intake over 24 h in Swiss mice; assay type: in vivo, mouse; conditions: 30 min before dark onset; for Effect on total food consumption: 20 mg-kg−1 i.p.
Outline: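 Male Swiss mice were dosed i.p. with test compound (5 or 20 mg-kg−1) or vehicle 30 min before dark onset. Cumulative food intake was monitored for 24 h. n = 12 per group. Data were analysed by 2-way repeated-measures ANOVA with Bonferroni post hoc test. Error bars are SEM.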

[5] = test system: mouse CB2 receptors; experiment: cAMP accumulation in Hek-293 cells stably expressing mouse CB2 receptors; assay type: cell-based; conditions: isoproterenol 10 μM alone; basal 18 ± 2.4; n = 4
[6] = test system: mice; experiment: Motor activity in mice; assay type: in vivo, mouse; conditions: 20 mg-kg−1 i.p.; data not shown
[7] = Drug levels in plasma and tissues after systemic administration; assay type: in vivo, mouse
[8] = test system: ob/ob mice; experiment: Food intake and body-weight gain in ob/ob mice, daily treatment for 2 weeks; assay type: in vivo, mouse; conditions: 20 mg-kg−1 i.p. once daily for 2 weeks
Outline: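 Genetically obese ob/ob mice received test compound (20 mg-kg−1, i.p.) or vehicle once daily for 2 weeks. Food intake was recorded, and body weight was expressed as % change from day 0. n = 8 per group. Analysis was 2-way repeated-measures ANOVA with Bonferroni post hoc test. Error bars are SEM.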

[9] = target: CB1 receptors (Rattus norvegicus, UniProt P20272); experiment: GTPγS binding in rat cerebellar membrane preparations; assay type: biochemical; conditions: absence of WIN55,212-2; 100 nM–10 μM; data not shown
CB1 receptors, sequence (P20272 whole entry): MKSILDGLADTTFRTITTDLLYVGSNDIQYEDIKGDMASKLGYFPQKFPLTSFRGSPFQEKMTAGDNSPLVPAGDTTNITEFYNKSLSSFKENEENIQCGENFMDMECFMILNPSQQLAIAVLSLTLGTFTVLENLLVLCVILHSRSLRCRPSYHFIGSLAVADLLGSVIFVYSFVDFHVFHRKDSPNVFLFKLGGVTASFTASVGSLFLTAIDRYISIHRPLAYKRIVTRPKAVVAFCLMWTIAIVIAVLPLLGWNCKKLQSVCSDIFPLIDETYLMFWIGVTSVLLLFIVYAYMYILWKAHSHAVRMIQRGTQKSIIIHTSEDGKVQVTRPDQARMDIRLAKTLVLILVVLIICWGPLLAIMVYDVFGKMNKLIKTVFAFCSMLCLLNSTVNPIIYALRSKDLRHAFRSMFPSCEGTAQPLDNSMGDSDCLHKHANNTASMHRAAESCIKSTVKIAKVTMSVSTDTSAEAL

Cc1c(C(=O)NN2CCCCC2)nn(-c2ccc(Cl)cc2Cl)c1-c1ccc(Cl)cc1 [rimonabant]
Effect on WIN55,212-2-induced catalepsy ([1]; 5 mg-kg−1 i.p.): reversed | Effect on analgesic effects of methanandamide in formalin test ([2]; 2 mg-kg−1 i.p.): completely blocked | Effect on WIN55,212-2-induced hypothermia ([3]; 2 mg-kg−1 i.p., 30 min pretreatment, WIN55,212-2 3 mg-kg−1 i.p.): attenuated | Effect on total food consumption [4]: mimicked

Cc1c(C(=O)c2cccc3ccccc23)c2cccc3c2n1[C@H](CN1CCOCC1)CO3 [WIN55,212-2]
Time spent cataleptic in the ring catalepsy test ([1]; 5 mg-kg−1, scored 30 min later): significant increase | Body temperature effect ([3]; 3 mg-kg−1 i.p., 30 min after administration): maximal hypothermia

CC(C)NCC(O)c1ccc(O)c(O)c1 (stereo not drawn) [isoproterenol]
cAMP levels [5]: 56.2 ± 6 pmol/well

CCCCC/C=C\C/C=C\C/C=C\C/C=C\CCCC(=O)N[C@H](C)CO [(R)-methanandamide]
Effect on nocifensive behavior in the formalin plantar test ([2]; mAEA 50 μg co-injected with formalin): inhibits

Cc1c(C(=O)c2ccccc2)c(N)c(-c2ccccc2)n1Cc1ccc(Cl)cc1 [URB447, [4-amino-1-(4-chlorobenzyl)-2-methyl-5-phenyl-1H-pyrrol-3-yl](phenyl)methanone]
Effect on motor activity [6]: did not alter | Liver Cmax ([7]; 20 mg-kg−1 i.p.): 4.3 ± 0.7 nmol/g | Time of maximal tissue levels in liver ([7]; 20 mg-kg−1 i.p.): 15 min | Time of maximal tissue levels in white adipose fat ([7]; 20 mg-kg−1 i.p.): 15 min | Cmax ([7]; mouse, plasma, ip, 20 mg): 596 ± 117 nM | Tmax ([7]; mouse, plasma, ip, 20 mg): 30 min | Effect on WIN55,212-2-induced catalepsy ([1]; 20 mg-kg−1 i.p.): unaffected | Effect on analgesic effects of methanandamide in formalin test ([2]; 20 mg-kg−1 i.p.): completely blocked | Amount of food consumed throughout the treatment period [8]: significant reduction | Body-weight gain [8]: significant attenuation | Inhibition of basal GTPγS binding [9]: failed to inhibit | Effect on food intake ([4]; 5 mg-kg−1 i.p.): no effect | Effect on total food consumption [4]: drastically reduced
